Results taken from paper PMC2923816 (Bioorganic & medicinal chemistry letters, 2010).
Read-outs that look alike come from different tables or passages of the source.

Columns and labels:
human haspin kinase = molecular target: T1, human haspin kinase (Homo sapiens, UniProt Q8TF76); test: haspin kinase TR-FRET assay; format: biochemical
T1 sequence (Q8TF76 1-798): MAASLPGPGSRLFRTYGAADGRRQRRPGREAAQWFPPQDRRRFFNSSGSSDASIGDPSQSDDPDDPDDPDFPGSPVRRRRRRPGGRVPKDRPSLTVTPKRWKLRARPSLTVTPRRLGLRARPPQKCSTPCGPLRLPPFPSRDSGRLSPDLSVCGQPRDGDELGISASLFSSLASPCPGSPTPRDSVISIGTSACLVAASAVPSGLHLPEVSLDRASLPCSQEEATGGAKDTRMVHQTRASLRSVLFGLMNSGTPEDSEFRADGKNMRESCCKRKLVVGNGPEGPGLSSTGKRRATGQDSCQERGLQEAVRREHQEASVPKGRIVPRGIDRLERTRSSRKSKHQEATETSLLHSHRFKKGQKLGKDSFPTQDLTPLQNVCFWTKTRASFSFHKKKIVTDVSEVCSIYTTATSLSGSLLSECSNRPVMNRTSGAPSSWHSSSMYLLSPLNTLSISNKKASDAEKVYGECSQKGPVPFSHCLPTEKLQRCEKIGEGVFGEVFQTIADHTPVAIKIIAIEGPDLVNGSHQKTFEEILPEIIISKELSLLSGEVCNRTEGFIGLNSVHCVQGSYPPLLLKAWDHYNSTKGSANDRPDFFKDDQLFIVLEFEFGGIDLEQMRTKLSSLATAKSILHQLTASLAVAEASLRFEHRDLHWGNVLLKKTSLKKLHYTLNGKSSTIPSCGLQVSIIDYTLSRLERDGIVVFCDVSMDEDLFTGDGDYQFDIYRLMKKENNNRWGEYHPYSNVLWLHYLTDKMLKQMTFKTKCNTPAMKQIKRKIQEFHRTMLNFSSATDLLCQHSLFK
Method in brief: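 Human haspin activity measured by TR-FRET at varying test compound concentrations to give IC50, using the HTS format: histone H3 peptide substrate, with phosphorylated product (H3T3ph) detected by a europium-labelled phosphospecific monoclonal antibody. For the selectivity ratio, DYRK2 was assayed by 33P incorporation into Woodtide peptide with human N-terminal GST-fused DYRK2 and γ33P-ATP.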

human DYRK2 = molecular target: T2, human DYRK2 (Homo sapiens, UniProt Q92630); test: DYRK2 kinase 33P-incorporation into Woodtide peptide; format: biochemical; conditions: read-out: IC50 DYRK2, Woodtide substrate
T2 sequence (Q92630 1-601): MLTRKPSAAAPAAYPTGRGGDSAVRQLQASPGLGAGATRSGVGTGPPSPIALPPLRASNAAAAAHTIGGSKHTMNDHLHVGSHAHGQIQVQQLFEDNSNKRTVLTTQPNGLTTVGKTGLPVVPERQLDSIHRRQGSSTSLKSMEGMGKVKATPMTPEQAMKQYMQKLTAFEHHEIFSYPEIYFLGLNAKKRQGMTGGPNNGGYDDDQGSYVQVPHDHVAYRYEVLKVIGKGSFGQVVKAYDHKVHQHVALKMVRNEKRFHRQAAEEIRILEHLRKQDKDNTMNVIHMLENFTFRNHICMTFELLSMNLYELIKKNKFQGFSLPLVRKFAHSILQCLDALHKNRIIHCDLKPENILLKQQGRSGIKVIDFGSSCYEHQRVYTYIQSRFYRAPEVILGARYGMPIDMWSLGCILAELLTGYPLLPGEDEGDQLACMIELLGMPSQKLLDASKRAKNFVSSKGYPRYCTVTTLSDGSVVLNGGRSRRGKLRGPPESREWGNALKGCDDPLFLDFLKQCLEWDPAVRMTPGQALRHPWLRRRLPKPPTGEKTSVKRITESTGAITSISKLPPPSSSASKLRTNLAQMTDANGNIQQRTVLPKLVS

[1] = read-out: IC50 haspin, TR-FRET assay

Row | selectivity for haspin over DYRK2 (human haspin kinase; ratio of IC50 values) [fold] | IC50 (human haspin kinase; [1]) [nM] | IC50 (human haspin kinase; read-out: haspin IC50) [nM] | IC50 (human DYRK2) [nM] | SMILES
1 | 180 | 55 | < 60 | 9900 | COc1ccc2nc3ccc(Cl)cc3c(SCCCN)c2c1 [Compound 33]
2 |  | 2100 |  |  | COc1ccc2nc3ccc(OC)cc3c(SCCCN3C(=O)c4ccccc4C3=O)c2c1 [Compound 41]
